Source: ChEMBL document CHEMBL1667748, “Synthesis and anti-inflammatory evaluation of some new acyl-hydrazones bearing 2-aryl-thiazole” (2011)
Active and inactive are the calls of the source. The rule behind the calls is not given here.

What was measured:
Rattus norvegicus [1] = species: Rattus norvegicus; experiment: Induction of phagocytosis in Wistar-Bratislava albino rat PMNC using Escherichia coli suspension assessed as reduction in phagocytosis activity after 30 mins; format: functional
Rattus norvegicus [2] = species: Rattus norvegicus; experiment: Induction of phagocytosis in Wistar-Bratislava albino rat PMNC using Escherichia coli suspension assessed as reduction in phagocytosis index after 30 mins; format: functional
Rattus norvegicus [3] = experiment: Antiinflammatory activity against Wistar-Bratislava albino rat assessed as lymphocyte count at 3.2 mg/kg, ip (Rbv = 37+/-2.2%); format: functional; details: route intraperitoneal
Rattus norvegicus [4] = experiment: Antiinflammatory activity against Wistar-Bratislava albino rat assessed as leukocyte count at 3.2 mg/kg, ip (Rbv = 4952.7+/-436.9 number/mm'3); format: functional; details: route intraperitoneal
Rattus norvegicus [5] = experiment: Antiinflammatory activity against Wistar-Bratislava albino rat assessed as neutrophil count at 3.2 mg/kg, ip (Rbv = 55.6+/-1.32%); format: functional; details: route intraperitoneal
Rattus norvegicus [6] = experiment: Antiinflammatory activity against Wistar-Bratislava albino rat assessed as monocyte count at 3.2 mg/kg, ip (Rbv = 7.6+/-0.45%); format: functional; details: route intraperitoneal
Rattus norvegicus [7] = experiment: Antiinflammatory activity against Wistar-Bratislava albino rat assessed as reduction serum nitrate/nitrite concentration at 3.2 mg/kg, ip; format: functional, organism-based; design: dose 3.2 mg/kg
Procedure, shortened: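 In rats given turpentine oil 0.6 mL/100 g i.m. plus i.p. treatment in 1% carboxymethyl cellulose suspension, serum nitrate was reduced to nitrite with VCl3 in acidic solution. Griess reagents (SULF, NEDD) were then added, and absorbance at 540 nm was read after about 30-45 min incubation.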

Compound	Activity (Rattus norvegicus [1])	Activity (Rattus norvegicus [2])	Activity (Rattus norvegicus [3])	Activity (Rattus norvegicus [4])	Activity (Rattus norvegicus [5])	Activity (Rattus norvegicus [6])	Activity (Rattus norvegicus [7])
O=C(COc1ccc2c(=O)cc(-c3ccccc3)oc2c1)N/N=C/c1cccc(OCc2csc(-c3ccc(Br)cc3)n2)c1	Active	Active	39.86%	8000 /mm3	57.43%	3.28%	Active
O=C(Cc1csc(-c2cccc(C(F)(F)F)c2)n1)N/N=C\c1ccc(OCc2csc(-c3ccccc3)n2)cc1	Active	Active	20.71%	5664.28 /mm3	82.28%	2%	inactive
O=C(Cc1csc(-c2cccc(C(F)(F)F)c2)n1)N/N=C/c1cccc(OCc2csc(-c3ccccc3)n2)c1	Active	Active	32.28%	9540 /mm3	61.71%	2.4%	–
Cc1cnc(NC(=O)C2=C(O)c3ccccc3S(=O)(=O)N2C)s1 [MELOXICAM]	–	–	32.28%	7660 /mm3	66.57%	2%	–
O=C(Cc1csc(-c2cccc(C(F)(F)F)c2)n1)N/N=C/c1cccc(OCc2csc(-c3ccc(Br)cc3)n2)c1	Active	–	23.43%	6914.28 /mm3	70.86%	2.86%	Active
Cc1ccc(-c2nc(CC(=O)N/N=C\c3ccc(OCC(=O)c4sc(-c5ccccc5)nc4C)cc3)cs2)cc1	Active	Active	32.14%	8742.85 /mm3	66%	2.43%	Active
O=C(Cc1csc(-c2cccc(C(F)(F)F)c2)n1)N/N=C/c1ccccc1OCc1csc(-c2ccc(Br)cc2)n1	Active	Active	24.71%	7837.14 /mm3	68.85%	2.57%	–
Cc1nc(-c2ccccc2)sc1C(=O)COc1ccc(/C=N\NC(=O)Cc2csc(-c3cccc(C(F)(F)F)c3)n2)cc1	–	Active	18%	10200 /mm3	78%	2%	Active
Cc1ccc(-c2nc(CC(=O)N/N=C\c3ccc(OCc4csc(-c5ccccc5)n4)cc3)cs2)cc1	–	–	21.43%	3271.43 /mm3	52.57%	1.86%	inactive
Cc1ccc(-c2nc(CC(=O)N/N=C/c3ccccc3OCc3csc(-c4ccc(Br)cc4)n3)cs2)cc1	–	–	29.14%	9300 /mm3	67.71%	2.86%	inactive
Cc1ccc(-c2nc(CC(=O)N/N=C\c3ccc(OCc4csc(-c5ccc(Br)cc5)n4)cc3)cs2)cc1	–	–	28.57%	7314.28 /mm3	68.28%	2.71%	–
O=C(COc1ccc2c(=O)cc(-c3ccccc3)oc2c1)N/N=C/c1cccc(OCc2csc(-c3ccccc3)n2)c1	–	–	24%	12100 /mm3	71.71%	2.6%	Active
Cc1ccc(-c2nc(CC(=O)N/N=C/c3cccc(OCc4csc(-c5ccccc5)n4)c3)cs2)cc1	–	–	19.71%	8620 /mm3	73.29%	2.86%	inactive
O=C(COc1ccc2c(=O)cc(-c3ccccc3)oc2c1)N/N=C\c1ccc(OCc2csc(-c3ccccc3)n2)cc1	Active	Active	23.57%	8228.57 /mm3	76%	3.71%	inactive
O=C(Cc1csc(-c2cccc(C(F)(F)F)c2)n1)N/N=C\c1ccc(OCc2csc(-c3ccc(Br)cc3)n2)cc1	–	–	32%	7402.85 /mm3	63.14%	3.14%	inactive
